Data published in ChEMBL document CHEMBL4425095, “Novel Cephalosporins Selectively Active on Nonreplicating Mycobacterium tuberculosis” (J Med Chem, 2016).
≈ marks a conversion by molar mass, not a printed value.

Experiments:
Assay type in all cases: functional
[1] = tested on: Mycobacterium tuberculosis; assay: Antimycobacterial activity against non-replicating Mycobacterium tuberculosis mc2 6220 harboring panCD/lysA deletion mutant incubated for 7 days measured at OD580 = 0.1 by two-fold serial dilution method
Procedure, shortened: (§1)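 M. tuberculosis mc26220 washed twice in PBS-tyloxapol and resuspended in Sauton's-based nonreplicating medium (pH 5.0, butyrate 0.05%, BSA, tyloxapol, lysine, pantothenate, 0.5 mM NaNO2). Incubated at 1% O2, 5% CO2 with 2-fold serially diluted compound from DMSO. After 3 days, diluted 5-fold in fresh replicating medium for outgrowth at 20% O2. Reported as MIC90.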

[2] = tested on: Mycobacterium tuberculosis; assay: Antimycobacterial activity against non-replicating Mycobacterium tuberculosis mc2 6220 harboring panCD/lysA deletion mutant incubated for 7 days measured at OD580 = 0.01 by two-fold serial dilution method; procedure, shortened: as §1
[3] = tested on: Mycobacterium tuberculosis; assay: Antimycobacterial activity against replicating Mycobacterium tuberculosis mc2 6220 harboring panCD/lysA deletion mutant by two-fold serial dilution method
Procedure, shortened: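 M. tuberculosis mc26220 in replicating medium supplemented with glycerol (final 0.5%), OADC, casamino acids 0.05%, lysine 240 μg/mL and pantothenate 24 μg/mL. Exposed to 2-fold serially diluted compound from DMSO. OD580 read after 7 days at 20% O2, 5% CO2. Reported as MIC90.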

SMILES: CC1=C(c2nc(C)no2)N2C(=O)[C@@H](NC(=O)COc3ccc(Cl)cc3)[C@H]2SC1
- MIC90 [1]: 1.72 µg/mL (≈ 4.09 µM)
- MIC90 [2]: 1.2 µg/mL (≈ 2.85 µM)
- MIC90 [3]: >100 µg/mL

SMILES: COC(=O)C1=C(C)CS[C@@H]2[C@H](NC(=O)COc3ccc(Cl)cc3)C(=O)N12
- MIC90 [1]: 1.25 µg/mL (≈ 3.15 µM)
- MIC90 [2]: 0.95 µg/mL (≈ 2.39 µM)
- MIC90 [3]: >100 µg/mL

SMILES: CC1=C(c2nc(C)no2)N2C(=O)[C@@H](NC(=O)Cc3ccc(C)cc3)[C@H]2SC1
- MIC90 [1]: 1.75 µg/mL (≈ 4.55 µM)
- MIC90 [3]: >100 µg/mL

SMILES: COc1ccc(CCC(=O)N[C@@H]2C(=O)N3C(c4nc(C)no4)=C(C)CS[C@H]23)cc1
- MIC90 [1]: 1.68 µg/mL (≈ 4.05 µM)
- MIC90 [2]: 1.13 µg/mL (≈ 2.73 µM)
- MIC90 [3]: >100 µg/mL

SMILES: CCCCOC(=O)C1=C(C)CS[C@@H]2[C@H](NC(=O)CCc3ccc(OC)cc3)C(=O)N12
- MIC90 [1]: 0.26 µg/mL (≈ 0.601 µM)
- MIC90 [2]: 0.24 µg/mL (≈ 0.555 µM)
- MIC90 [3]: >100 µg/mL

SMILES: CCCc1noc(C2=C(C)CS[C@@H]3[C@H](NC(=O)COc4ccc(Cl)cc4)C(=O)N23)n1
- MIC90 [1]: 3.87 µg/mL (≈ 8.62 µM)
- MIC90 [2]: 1.36 µg/mL (≈ 3.03 µM)
- MIC90 [3]: >100 µg/mL

SMILES: CC1=C(c2nc(C)no2)N2C(=O)[C@@H](NC(=O)Cc3ccc(Cl)cc3)[C@H]2SC1
- MIC90 [1]: 1.13 µg/mL (≈ 2.79 µM)
- MIC90 [3]: >100 µg/mL

SMILES: CCCc1noc(C2=C(C)CS[C@@H]3[C@H](NC(=O)Cc4ccc(OC)cc4)C(=O)N23)n1
- MIC90 [1]: 0.77 µg/mL (≈ 1.8 µM)
- MIC90 [3]: >100 µg/mL

SMILES: CC(=O)OCC1=C(C(=O)O)N2C(=O)[C@@H](NC(=O)Cc3cccs3)[C@H]2SC1 [CEPHALOTHIN]
- MIC90 [1]: >100 µg/mL
- MIC90 [2]: 95.53 µg/mL (≈ 241 µM)
- MIC90 [3]: >100 µg/mL

SMILES: CC1=CS[C@@H]2[C@H](NC(=O)COc3ccccc3)C(=O)N2[C@H]1COS(=O)(=O)c1ccc(Br)cc1
- MIC90 [1]: >55.34 µg/mL
- MIC90 [2]: >55.34 µg/mL
- MIC90 [3]: >83.24 µg/mL

SMILES: CCOC(=O)C1=C(C)CS[C@@H]2[C@H](NC(=O)COc3ccccc3)C(=O)N12
- MIC90 [1]: 1.71 µg/mL (≈ 4.54 µM)
- MIC90 [2]: 0.66 µg/mL (≈ 1.75 µM)
- MIC90 [3]: 57.85 µg/mL (≈ 154 µM)

SMILES: CC1=C(C(=O)O)N2C(=O)[C@@H](NC(=O)Cc3ccc(Cl)cc3)[C@H]2SC1
- MIC90 [1]: >36.68 µg/mL
- MIC90 [2]: >36.68 µg/mL
- MIC90 [3]: 81.38 µg/mL (≈ 222 µM)

SMILES: CCCc1noc(C2=C(C)CS[C@@H]3[C@H](NC(=O)CCc4ccc(Cl)cc4)C(=O)N23)n1
- MIC90 [3]: >100 µg/mL

SMILES: CCCc1noc(C2=C(C)CS[C@@H]3[C@H](NC(=O)CCc4ccc(OC)cc4)C(=O)N23)n1
- MIC90 [1]: 0.67 µg/mL (≈ 1.51 µM)
- MIC90 [2]: 0.37 µg/mL (≈ 0.836 µM)
- MIC90 [3]: >100 µg/mL

SMILES: CCCOC(=O)C1=C(C)CS[C@@H]2[C@H](NC(=O)CCc3ccc(OC)cc3)C(=O)N12
- MIC90 [1]: <0.2 µg/mL
- MIC90 [2]: <0.2 µg/mL
- MIC90 [3]: >100 µg/mL

SMILES: CC1=C(C(=O)O)N2C(=O)[C@@H](NC(=O)CCc3ccc(Br)cc3)[C@H]2SC1
- MIC90 [1]: >42.53 µg/mL
- MIC90 [2]: >42.53 µg/mL
- MIC90 [3]: 96.13 µg/mL (≈ 226 µM)

SMILES: CC1=C(C(=O)O/N=C(\C)N)N2C(=O)[C@@H](NC(=O)COc3ccccc3)[C@H]2SC1
- MIC90 [1]: 8.12 µg/mL (≈ 20.1 µM)
- MIC90 [2]: 5.6 µg/mL (≈ 13.8 µM)
- MIC90 [3]: >100 µg/mL

SMILES: CC1=C(c2nc(C)no2)N2C(=O)[C@@H](NC(=O)OCC(Cl)(Cl)Cl)[C@H]2SC1
- MIC90 [1]: 0.92 µg/mL (≈ 2.15 µM)
- MIC90 [2]: 0.46 µg/mL (≈ 1.08 µM)
- MIC90 [3]: >100 µg/mL

SMILES: CC1=C(c2nc(C)no2)N2C(=O)[C@@H](NC(=O)Cc3ccc(Cl)c(Cl)c3)[C@H]2SC1
- MIC90 [1]: 0.28 µg/mL (≈ 0.637 µM)
- MIC90 [3]: >100 µg/mL

SMILES: COc1ccc(CCC(=O)N[C@@H]2C(=O)N3C(C(=O)O)=C(C)CS[C@H]23)cc1
- MIC90 [1]: >37.64 µg/mL
- MIC90 [2]: >37.64 µg/mL
- MIC90 [3]: >100 µg/mL

SMILES: CCCc1noc(C2=C(C)CS[C@@H]3[C@H](NC(=O)Cc4ccc(C)cc4)C(=O)N23)n1
- MIC90 [1]: 0.64 µg/mL (≈ 1.55 µM)
- MIC90 [3]: >100 µg/mL

SMILES: COC(=O)C1=C(C)CS[C@@H]2[C@H](NC(=O)[C@H](N)c3ccccc3)C(=O)N12
- MIC90 [1]: 61.78 µg/mL (≈ 171 µM)
- MIC90 [3]: >100 µg/mL

SMILES: COc1ccc(CC(=O)N[C@@H]2C(=O)N3C(c4nc(C)no4)=C(C)CS[C@H]23)cc1
- MIC90 [1]: 3.25 µg/mL (≈ 8.12 µM)
- MIC90 [3]: >100 µg/mL

SMILES: CCSC(=O)N[C@@H]1C(=O)N2C(c3nc(C)no3)=C(C)CS[C@H]12
- MIC90 [1]: 1.84 µg/mL (≈ 5.4 µM)
- MIC90 [3]: >100 µg/mL

SMILES: CCCOC(=O)C1=C(C)CS[C@@H]2[C@H](NC(=O)[C@H](N)c3ccccc3)C(=O)N12
- MIC90 [1]: 15.46 µg/mL (≈ 39.7 µM)
- MIC90 [3]: >100 µg/mL

SMILES: CCCc1noc(C2=C(C)CS[C@@H]3[C@H](NC(=O)Cc4ccccc4)C(=O)N23)n1
- MIC90 [1]: 1.04 µg/mL (≈ 2.61 µM)
- MIC90 [3]: >100 µg/mL
